# Results: ChEMBL document CHEMBL3621107, “Ring fusion strategy for synthesis and lead optimization of sulfur-substituted anthra[1,2-c][1,2,5]thiadiazole-6,11-dione derivatives as promising scaffold of antitumor agents” (Eur J Med Chem, 2015)
# How the values were obtained:
# Format in all cases: functional
# K562 = experiment: Cytotoxicity against human K562 cells after 48 hrs by SRB assay; conditions: K562, 48 h
# Outline: (§1)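 NCI-60 human tumour cell panel screen, second stage, run by the NCI Developmental Therapeutics Program. Compounds were tested at five concentrations (0.01, 0.1, 1, 10 and 100 μM). Percentage growth was plotted against log10 concentration for each cell line. GI50, TGI and LC50 were taken from these dose-response curves.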
# RPMI-8226 = experiment: Cytotoxicity against human RPMI8226 cells after 48 hrs by SRB assay; conditions: RPMI-8226, 48 h
# Outline: (§2)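 Second-stage NCI-60 panel run by the NCI Developmental Therapeutics Program, covering nine tumour subpanels. Five concentrations were tested: 0.01, 0.1, 1, 10 and 100 μM. Percentage growth at each level was plotted against log10 drug concentration. GI50, TGI and LC50 were read from these dose-response curves. Subpanel MID values were divided into the full-panel MID to give selectivity ratios.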
# A549 = experiment: Cytotoxicity against human A549 cells after 48 hrs by SRB assay; conditions: A549, 48 h; outline: as §1
# HOP-92 = experiment: Cytotoxicity against human HOP92 cells after 48 hrs by SRB assay; conditions: HOP-92, 48 h; outline: as §1
# NCI-H522 = experiment: Cytotoxicity against human NCI-H522 cells after 48 hrs by SRB assay; conditions: NCI-H522, 48 h; outline: as §2
# COLO 205 = experiment: Cytotoxicity against human COLO205 cells after 48 hrs by SRB assay; conditions: COLO 205, 48 h; outline: as §1
# HCT-116 = experiment: Cytotoxicity against human HCT116 cells after 48 hrs by SRB assay; conditions: HCT-116, 48 h; outline: as §1
# HCT-15 = experiment: Cytotoxicity against human HCT15 cells after 48 hrs by SRB assay; conditions: HCT-15, 48 h; outline: as §1
# HT-29 = experiment: Cytotoxicity against human HT-29 cells after 48 hrs by SRB assay; conditions: HT-29, 48 h; outline: as §1
# KM12 = experiment: Cytotoxicity against human KM12 cells after 48 hrs by SRB assay; conditions: KM12, 48 h; outline: as §1
# SW-620 = experiment: Cytotoxicity against human SW620 cells after 48 hrs by SRB assay; conditions: SW-620, 48 h
# Outline: (§3)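 NCI-60 five-dose study run by NCI DTP at 0.01, 0.1, 1, 10 and 100 µM. Percentage growth at each level was plotted against log10 concentration for each line, and GI50, TGI and LC50 were read from the dose-response curves.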
# SF-295 = experiment: Cytotoxicity against human SF295 cells after 48 hrs by SRB assay; conditions: SF-295, 48 h; outline: as §2
# SF-539 = experiment: Cytotoxicity against human SF539 cells after 48 hrs by SRB assay; conditions: SF-539, 48 h; outline: as §2
# SNB-19 = experiment: Cytotoxicity against human SNB19 cells after 48 hrs by SRB assay; conditions: SNB-19, 48 h; outline: as §2
# SNB-75 = experiment: Cytotoxicity against human SNB75 cells after 48 hrs by SRB assay; conditions: SNB-75, 48 h; outline: as §3
# U-251 = experiment: Cytotoxicity against human U251 cells after 48 hrs by SRB assay; conditions: U-251, 48 h; outline: as §3
# UACC-257 = experiment: Cytotoxicity against human UACC257 cells after 48 hrs by SRB assay; conditions: UACC-257, 48 h; outline: as §3
# IGROV-1 = experiment: Cytotoxicity against human IGROV1 cells after 48 hrs by SRB assay; conditions: IGROV-1, 48 h; outline: as §1
# OVCAR-3 = experiment: Cytotoxicity against human OVCAR3 cells after 48 hrs by SRB assay; conditions: OVCAR-3, 48 h; outline: as §2
# NCI/ADR-RES = experiment: Cytotoxicity against human NCI/ADR-RES cells after 48 hrs by SRB assay; outline: as §2
# SK-OV-3 = experiment: Cytotoxicity against human SKOV3 cells after 48 hrs by SRB assay; conditions: SK-OV-3, 48 h; outline: as §2
# CAKI-1 = experiment: Cytotoxicity against human Caki1 cells after 48 hrs by SRB assay; conditions: CAKI-1, 48 h; outline: as §1
# SN12C = experiment: Cytotoxicity against human SN12C cells after 48 hrs by SRB assay; outline: as §2
# TK-10 = experiment: Cytotoxicity against human TK10 cells after 48 hrs by SRB assay; conditions: TK-10, 48 h; outline: as §3
# UO-31 = experiment: Cytotoxicity against human UO31 cells after 48 hrs by SRB assay; conditions: UO-31, 48 h; outline: as §3
# DU-145 = experiment: Cytotoxicity against human DU145 cells after 48 hrs by SRB assay; conditions: DU-145, 48 h; outline: as §1
# MDA-MB-468 = experiment: Cytotoxicity against human MDA-MB-468 cells after 48 hrs by SRB assay; conditions: MDA-MB-468, 48 h; outline: as §2
# [1] = Cytotoxicity against human leukemia cells assessed as growth inhibition after 48 hrs by SRB assay; conditions: Leukemia cell
# Outline: (§4)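 Values come from the NCI-60 five-dose panel (0.01–100 µM). The subpanel MID is the mean GI50 over the lines of that tumour subpanel. The selectivity ratio is the full-panel MID divided by the subpanel MID; 3–6 is rated moderate and >6 high.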
# [2] = Cytotoxicity against human colon cancer cells assessed as growth inhibition after 48 hrs by SRB assay; conditions: Cancer cell lines; outline: as §4
# [3] = Cytotoxicity against human renal cancer cells assessed as growth inhibition after 48 hrs by SRB assay; conditions: Cancer cell lines; outline: as §4
# [4] = read-out: LC50 (the source's name)
smiles,measurement,setting,value
CC(C)Sc1cc2c(c3nsnc13)C(=O)c1ccccc1C2=O,GI50,K562,0.26 µM
same,LC50,K562,14.3 µM
same,TGI,K562,1.35 µM
same,GI50,RPMI-8226,0.29 µM
same,LC50,RPMI-8226,> 100 µM
same,TGI,RPMI-8226,1.78 µM
same,GI50,A549,2.43 µM
same,LC50 (concentration killing 50% of cells),A549,51.4 µM
same,TGI,A549,7.94 µM
same,GI50,HOP-92,0.32 µM
same,LC50 (concentration giving 50% net cell kill),HOP-92,14.5 µM
same,TGI,HOP-92,2.18 µM
same,GI50,NCI-H522,2.38 µM
same,LC50 (concentration giving 50% net cell kill),NCI-H522,9.96 µM
same,TGI,NCI-H522,4.87 µM
same,GI50,COLO 205,13.3 µM
same,LC50,COLO 205,51 µM
same,TGI,COLO 205,20.6 µM
same,GI50,HCT-116,0.29 µM
same,TGI,HCT-116,1.01 µM
same,CC50,HCT-116; [4],4.22 µM
same,GI50,HCT-15,1.69 µM
same,LC50,HCT-15,40.4 µM
same,TGI,HCT-15,6.91 µM
same,GI50,HT-29,12.2 µM
same,LC50,HT-29,92.7 µM
same,TGI,HT-29,33.6 µM
same,GI50,KM12,3.19 µM
same,LC50 (concentration killing 50% of cells),KM12,41.1 µM
same,TGI,KM12,11.3 µM
same,GI50,SW-620,0.43 µM
same,LC50 (50% lethal concentration),SW-620,11.7 µM
same,TGI,SW-620,2.21 µM
same,GI50,SF-295,1.88 µM
same,LC50,SF-295,9.83 µM
same,TGI,SF-295,4.3 µM
same,GI50,SF-539,1.73 µM
same,LC50,SF-539,7.14 µM
same,TGI,SF-539,3.51 µM
same,GI50,SNB-19,3.32 µM
same,LC50,SNB-19,36.3 µM
same,TGI,SNB-19,13.1 µM
same,GI50,SNB-75,0.52 µM
same,LC50 (concentration killing 50% of cells),SNB-75,23.9 µM
same,TGI,SNB-75,3.95 µM
same,GI50,U-251,1.48 µM
same,LC50,U-251,6.75 µM
same,TGI,U-251,3.16 µM
same,GI50,UACC-257,0.57 µM
same,LC50,UACC-257,4.47 µM
same,TGI,UACC-257,1.88 µM
same,GI50,IGROV-1,0.96 µM
same,LC50,IGROV-1,9.18 µM
same,TGI,IGROV-1,3.01 µM
same,GI50,OVCAR-3,0.25 µM
same,TGI,OVCAR-3,0.638 µM
same,CC50,OVCAR-3; [4],2.98 µM
same,GI50,NCI/ADR-RES,0.52 µM
same,LC50 (concentration killing 50% of cells),NCI/ADR-RES,> 100 µM
same,TGI,NCI/ADR-RES,3.2 µM
same,GI50,SK-OV-3,2.9 µM
same,LC50,SK-OV-3,36.9 µM
same,TGI,SK-OV-3,12.6 µM
same,GI50,CAKI-1,0.59 µM
same,LC50 (concentration causing 50% net cell kill),CAKI-1,9.08 µM
same,TGI,CAKI-1,2.59 µM
same,GI50,SN12C,0.66 µM
same,TGI,SN12C,2.41 µM
same,CC50,SN12C; [4],7.09 µM
same,GI50,TK-10,5.68 µM
same,LC50 (concentration killing 50% of cells),TK-10,87.6 µM
same,TGI,TK-10,18 µM
same,GI50,UO-31,1.16 µM
same,LC50,UO-31,11.9 µM
same,TGI,UO-31,3.56 µM
same,GI50,DU-145,1.45 µM
same,LC50,DU-145,26.4 µM
same,TGI,DU-145,6.64 µM
same,GI50,MDA-MB-468,0.37 µM
same,LC50,MDA-MB-468,4.39 µM
same,TGI,MDA-MB-468,1.42 µM
same,GI50,[1],0.25 µM
same,GI50,[2],4.94 µM
same,GI50,[3],1.58 µM
